Experimental data as given in ChEMBL document CHEMBL2417391, “Additional cytotoxic pyridoacridine alkaloids from the ascidian Cystodytes violatinctus and biogenetic considerations” (J Nat Prod, 2013).

Assays:
Assay type in all cases: functional, cell-based
HCT-116 = test: Cytotoxicity against human HCT116 cells after 48 hrs by MTT assay; conditions: HCT-116, 48 h
Outline: (§1)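 Colon lines HCT116 and SW480 kept in DMEM with 10% FBS, 2 mM L-glutamine, penicillin/streptomycin. 20 × 10^3 cells/well seeded, overnight adhesion, then 48 h treatment at 10−10 to 10−4 M, serially diluted in medium from 10−2 M DMSO stock; triplicates. Viability by MTT (3 h), formazan in 2-propanol/HCl read at 540 nm; IC50 by sigmoidal curve fitting.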

SW480 = test: Cytotoxicity against human SW480 cells after 48 hrs by MTT assay; conditions: SW480, 48 h; outline: as §1
A-375 = test: Cytotoxicity against human A375 cells after 48 hrs by MTT assay; conditions: A-375, 48 h
Outline: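 A375 melanoma cells grown in RPMI complete medium with 10% FBS, 2 mM L-glutamine, penicillin/streptomycin. Seeded 20 × 10^3 cells/well, adhered overnight, then exposed 48 h to serial dilutions from 10−10 to 10−4 M (from 10−2 M DMSO stock) in triplicate. MTT 1 mg/mL added for 3 h, formazan dissolved in 2-propanol/HCl, absorbance 540 nm; IC50 from sigmoidal dose–response fit.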

Which IC50 (HCT-116) does the source give for `C/C=C(\C)C(=O)NCCc1c2c3c(ccnc3c3ncsc13)-c1ccccc1N2` here?
Its IC50 is over 10 µM.

And the IC50 (SW480)?
The IC50 was 3.3 µM.

And the IC50 (A-375)?
The IC50 was over 10 µM.

Which IC50 (HCT-116) does the source give for `CC(C)=CC(=O)NCCc1c2c3c(ccnc3c3ncsc13)-c1ccccc1N2` here?
Its IC50 is 14.4 µM.

And the IC50 (SW480)?
Its IC50 is 8.02 µM.

And the IC50 (A-375)?
Its IC50 is 11.8 µM.

With `CC(C)=CC(=O)NCCc1c2c(c3nccc4c3c1Nc1ccccc1-4)NC(=O)CS2` as the compound, how does the IC50 (HCT-116) read?
Its IC50 is 19 µM.

And the IC50 (SW480)?
Its IC50 is 9.99 µM.

And the IC50 (A-375)?
Its IC50 is over 10 µM.

What does the source list for `C/C=C(\C)C(=O)NCCc1c2c(c3nccc4c3c1Nc1ccccc1-4)NC(=O)CS2`?
IC50 (HCT-116): > 10 µM; IC50 (SW480): > 10 µM; IC50 (A-375): > 10 µM

For `CC(C)=CC(=O)Nc1cc2cc(O)c3nccc4c5ccccc5n1c2c34`, which IC50 (HCT-116) is on record?
The IC50 was 4.32 µM.

And the IC50 (SW480)?
The IC50 was 8.48 µM.

What about the IC50 (A-375) of the same compound?
Its IC50 is 6 µM.

Which results are given for `O=C1c2cccnc2-c2nccc3c2c1nc1ccccc13` [ASCIDIDEMIN]?
IC50 (HCT-116): 0.25 µM; IC50 (SW480): 0.1 µM; IC50 (A-375): 0.38 µM

`C/C=C(\C)C(=O)Nc1cc2cc(O)c3nccc4c5ccccc5n1c2c34` was tested. Which IC50 (HCT-116) did it give?
Its IC50 is 18.9 µM.

What about the IC50 (SW480) of the same compound?
The IC50 was over 10 µM.

And the IC50 (A-375)?
Its IC50 is over 10 µM.
